# Experimental data published in ChEMBL document CHEMBL1944511, “Bakuchiol derivatives as novel and potent cytotoxic agents: a report” (Eur J Med Chem, 2012).
# Assays:
# [1] = system: THP-1; assay: Growth inhibition of human THP1 cells at 5 uM after 48 hrs by sulpharhodamine B assay; type: functional; details: THP-1, 48 h, read-out: GI
# Outline: (§1)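 Cells grown in RPMI-1640/MEM with 10% FCS, penicillin/streptomycin, 37 °C, 5% CO2. Seeded in 96-well plates, allowed to adhere overnight, then exposed 48 h to analogs in DMSO (vehicle <0.2% in controls). TCA-fixed, stained with 0.4% SRB in 1% acetic acid, dye solubilized in 10 mM Tris base, OD 570 nm (ref 620 nm). Mean ± SD of three experiments run in triplicate.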
# [2] = system: PC-3; assay: Growth inhibition of human PC3 cells at 30 uM after 48 hrs by sulpharhodamine B assay; type: functional; details: PC-3, 48 h, read-out: GI; outline: as §1
# [3] = system: PC-3; assay: Growth inhibition of human PC3 cells at 50 uM after 48 hrs by sulpharhodamine B assay; type: functional; details: PC-3, 48 h, read-out: GI; outline: as §1
# [4] = system: IMR-32; assay: Growth inhibition of human IMR32 cells at 10 uM after 48 hrs by sulpharhodamine B assay; type: functional; details: IMR-32, 48 h, read-out: GI
# Outline: (§2)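 This is the SRB protein-stain assay on adherent cells in RPMI-1640/MEM with 10% FCS. Each compound in DMSO (vehicle <0.2%) was applied at a single fixed concentration for 48 h. Cells were fixed with TCA and stained with SRB, and the dye was solubilised in Tris and read at 570/620 nm. Percent growth inhibition is relative to vehicle-treated controls, reported as mean ± SD of three experiments run in triplicate.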
# [5] = system: HEp-2; assay: Growth inhibition of human Hep2 cells at 10 uM after 48 hrs by sulpharhodamine B assay; type: functional; details: HEp-2, 48 h, read-out: GI; outline: as §2
# [6] = system: PC-3; assay: Growth inhibition of human PC3 cells at 10 uM after 48 hrs by sulpharhodamine B assay; type: functional; details: PC-3, 48 h, read-out: GI; outline: as §2
# [7] = system: IMR-32; assay: Growth inhibition of human IMR32 cells at 5 uM after 48 hrs by sulpharhodamine B assay; type: functional; details: IMR-32, 48 h, read-out: GI; outline: as §2
# [8] = system: DU-145; assay: Growth inhibition of human DU145 cells at 10 uM after 48 hrs by sulpharhodamine B assay; type: functional; details: DU-145, 48 h, read-out: GI; outline: as §2
# [9] = system: HeLa; assay: Growth inhibition of human HeLa cells at 50 uM after 48 hrs by sulpharhodamine B assay; type: functional; details: read-out: GI; outline: as §2
# [10] = system: THP-1; assay: Growth inhibition of human THP1 cells at 10 uM after 48 hrs by sulpharhodamine B assay; type: functional; details: THP-1, 48 h, read-out: GI; outline: as §1
# [11] = system: HCT-15; assay: Growth inhibition of human HCT15 cells at 5 uM after 48 hrs by sulpharhodamine B assay; type: functional; details: HCT-15, 48 h, read-out: GI; outline: as §2
# [12] = system: HEp-2; assay: Growth inhibition of human Hep2 cells at 30 uM after 48 hrs by sulpharhodamine B assay; type: functional; details: HEp-2, 48 h, read-out: GI; outline: as §2
# [13] = system: PC-3; assay: Cytotoxicity against human PC3 cells after 48 hrs by sulpharhodamine B assay; type: functional, cell-based; details: PC-3, 48 h
# Outline: (§3)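 Cells were grown in RPMI-1640/MEM with 10% FCS and penicillin/streptomycin at 37 °C under 5% CO2, then seeded and left to adhere overnight. Analogs in DMSO (vehicle <0.2%) were added at several concentrations for 48 h. Cells were fixed with cold 50% TCA, stained with 0.4% SRB in 1% acetic acid, solubilised in 10 mM Tris, and read at OD 570/620 nm. IC50 came from non-linear regression.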
# [14] = system: THP-1; assay: Growth inhibition of human THP1 cells at 20 uM after 48 hrs by sulpharhodamine B assay; type: functional; details: THP-1, 48 h, read-out: GI; outline: as §1
# [15] = system: HCT-15; assay: Cytotoxicity against human HCT15 cells after 48 hrs by sulpharhodamine B assay; type: functional, cell-based; details: HCT-15, 48 h; outline: as §3
# [16] = system: MCF7; assay: Growth inhibition of human MCF7 cells at 30 uM after 48 hrs by sulpharhodamine B assay; type: functional; details: MCF7, 48 h, read-out: GI; outline: as §2
# [17] = system: HEp-2; assay: Growth inhibition of human Hep2 cells at 5 uM after 48 hrs by sulpharhodamine B assay; type: functional; details: HEp-2, 48 h, read-out: GI; outline: as §2
# [18] = system: MCF7; assay: Cytotoxicity against human MCF7 cells after 48 hrs by sulpharhodamine B assay; type: functional, cell-based; details: MCF7, 48 h; outline: as §3
# [19] = system: IMR-32; assay: Growth inhibition of human IMR32 cells at 30 uM after 48 hrs by sulpharhodamine B assay; type: functional; details: IMR-32, 48 h, read-out: GI; outline: as §2
# [20] = system: A549; assay: Growth inhibition of human A549 cells at 50 uM after 48 hrs by sulpharhodamine B assay; type: functional; details: A549, 48 h, read-out: GI; outline: as §2
# [21] = system: A549; assay: Growth inhibition of human A549 cells at 5 uM after 48 hrs by sulpharhodamine B assay; type: functional; details: A549, 48 h, read-out: GI; outline: as §2
# [22] = system: PC-3; assay: Growth inhibition of human PC3 cells at 20 uM after 48 hrs by sulpharhodamine B assay; type: functional; details: PC-3, 48 h, read-out: GI; outline: as §2
# [23] = system: THP-1; assay: Growth inhibition of human THP1 cells at 30 uM after 48 hrs by sulpharhodamine B assay; type: functional; details: THP-1, 48 h, read-out: GI; outline: as §1
# [24] = system: PC-3; assay: Growth inhibition of human PC3 cells at 5 uM after 48 hrs by sulpharhodamine B assay; type: functional; details: PC-3, 48 h, read-out: GI; outline: as §1
# [25] = system: A549; assay: Cytotoxicity against human A549 cells after 48 hrs by sulpharhodamine B assay; type: functional, cell-based; details: A549, 48 h; outline: as §3
# [26] = system: A549; assay: Growth inhibition of human A549 cells at 10 uM after 48 hrs by sulpharhodamine B assay; type: functional; details: A549, 48 h, read-out: GI; outline: as §2
# [27] = system: HEp-2; assay: Cytotoxicity against human Hep2 cells after 48 hrs by sulpharhodamine B assay; type: functional, cell-based; details: HEp-2, 48 h; outline: as §3
# [28] = system: A549; assay: Growth inhibition of human A549 cells at 20 uM after 48 hrs by sulpharhodamine B assay; type: functional; details: A549, 48 h, read-out: GI; outline: as §2
# [29] = system: HCT-15; assay: Growth inhibition of human HCT15 cells at 20 uM after 48 hrs by sulpharhodamine B assay; type: functional; details: HCT-15, 48 h, read-out: GI; outline: as §2
# [30] = system: A549; assay: Growth inhibition of human A549 cells at 30 uM after 48 hrs by sulpharhodamine B assay; type: functional; details: A549, 48 h, read-out: GI; outline: as §2
# [31] = system: HCT-15; assay: Growth inhibition of human HCT15 cells at 10 uM after 48 hrs by sulpharhodamine B assay; type: functional; details: HCT-15, 48 h, read-out: GI; outline: as §2
# [32] = system: OVCAR-5; assay: Growth inhibition of human OVCAR5 cells at 50 uM after 48 hrs by sulpharhodamine B assay; type: functional; details: OVCAR-5, 48 h, read-out: GI; outline: as §2
# [33] = system: THP-1; assay: Cytotoxicity against human THP1 cells after 48 hrs by sulpharhodamine B assay; type: functional, cell-based; details: THP-1, 48 h; outline: as §3
# [34] = system: SF-295; assay: Cytotoxicity against human SF295 cells after 48 hrs by sulpharhodamine B assay; type: functional, cell-based; details: SF-295, 48 h; outline: as §3
# [35] = system: HeLa; assay: Growth inhibition of human HeLa cells at 30 uM after 48 hrs by sulpharhodamine B assay; type: functional; details: read-out: GI; outline: as §2
# [36] = system: HEp-2; assay: Growth inhibition of human Hep2 cells at 50 uM after 48 hrs by sulpharhodamine B assay; type: functional; details: HEp-2, 48 h, read-out: GI; outline: as §2
# [37] = system: MCF7; assay: Growth inhibition of human MCF7 cells at 50 uM after 48 hrs by sulpharhodamine B assay; type: functional; details: MCF7, 48 h, read-out: GI; outline: as §2
# [38] = system: MCF7; assay: Growth inhibition of human MCF7 cells at 10 uM after 48 hrs by sulpharhodamine B assay; type: functional; details: MCF7, 48 h, read-out: GI; outline: as §2
# [39] = system: IMR-32; assay: Growth inhibition of human IMR32 cells at 20 uM after 48 hrs by sulpharhodamine B assay; type: functional; details: IMR-32, 48 h, read-out: GI; outline: as §2
# [40] = system: DU-145; assay: Growth inhibition of human DU145 cells at 5 uM after 48 hrs by sulpharhodamine B assay; type: functional; details: DU-145, 48 h, read-out: GI; outline: as §2
# [41] = system: THP-1; assay: Growth inhibition of human THP1 cells at 50 uM after 48 hrs by sulpharhodamine B assay; type: functional; details: THP-1, 48 h, read-out: GI; outline: as §1
# [42] = system: IMR-32; assay: Growth inhibition of human IMR32 cells at 50 uM after 48 hrs by sulpharhodamine B assay; type: functional; details: IMR-32, 48 h, read-out: GI; outline: as §2
# [43] = system: MCF7; assay: Growth inhibition of human MCF7 cells at 20 uM after 48 hrs by sulpharhodamine B assay; type: functional; details: MCF7, 48 h, read-out: GI; outline: as §2
# [44] = system: HEp-2; assay: Growth inhibition of human Hep2 cells at 20 uM after 48 hrs by sulpharhodamine B assay; type: functional; details: HEp-2, 48 h, read-out: GI; outline: as §2
# [45] = system: OVCAR-5; assay: Growth inhibition of human OVCAR5 cells at 30 uM after 48 hrs by sulpharhodamine B assay; type: functional; details: OVCAR-5, 48 h, read-out: GI; outline: as §2
# [46] = system: DU-145; assay: Cytotoxicity against human DU145 cells after 48 hrs by sulpharhodamine B assay; type: functional, cell-based; details: DU-145, 48 h; outline: as §3
# [47] = system: DU-145; assay: Growth inhibition of human DU145 cells at 20 uM after 48 hrs by sulpharhodamine B assay; type: functional; details: DU-145, 48 h, read-out: GI; outline: as §2
# [48] = system: MCF7; assay: Growth inhibition of human MCF7 cells at 5 uM after 48 hrs by sulpharhodamine B assay; type: functional; details: MCF7, 48 h, read-out: GI; outline: as §2
smiles,measurement,setting,value
C=C[C@@](C)(/C=C/c1ccc(OC(C)=O)cc1)CCC=C(C)C [ACETYLBAKUCHIOL],inhibition of growth at 5 µM,[1],34%
same,inhibition of growth at 30 µM,[2],60%
same,inhibition of growth at 50 µM,[3],67%
same,inhibition of growth at 10 µM,[4],34%
same,inhibition of growth at 10 µM,[5],30%
same,inhibition of growth at 10 µM,[6],32%
same,inhibition of growth at 5 µM,[7],27%
same,inhibition of growth at 10 µM,[8],29%
same,inhibition of growth at 50 µM,[9],63%
same,inhibition of growth at 10 µM,[10],44%
same,inhibition of growth at 5 µM,[11],31%
same,inhibition of growth at 30 µM,[12],51%
same,IC50,[13],23 µM
same,inhibition of growth at 20 µM,[14],50%
same,IC50,[15],11 µM
same,inhibition of growth at 30 µM,[16],56%
same,inhibition of growth at 5 µM,[17],14%
same,IC50,[18],25 µM
same,inhibition of growth at 30 µM,[19],59%
same,inhibition of growth at 50 µM,[20],72%
same,inhibition of growth at 5 µM,[21],13%
same,inhibition of growth at 20 µM,[22],45%
same,inhibition of growth at 30 µM,[23],63%
same,inhibition of growth at 5 µM,[24],21%
same,IC50,[25],40 µM
same,inhibition of growth at 10 µM,[26],22%
same,IC50,[27],20 µM
same,inhibition of growth at 20 µM,[28],1%
same,inhibition of growth at 20 µM,[29],57%
same,inhibition of growth at 30 µM,[30],60%
same,inhibition of growth at 10 µM,[31],46%
same,inhibition of growth at 50 µM,[32],71%
same,IC50,[33],18 µM
same,IC50,[34],8 µM
same,inhibition of growth at 30 µM,[35],45%
same,inhibition of growth at 50 µM,[36],52%
same,inhibition of growth at 50 µM,[37],75%
same,inhibition of growth at 10 µM,[38],31%
same,inhibition of growth at 20 µM,[39],48%
same,inhibition of growth at 5 µM,[40],19%
same,inhibition of growth at 50 µM,[41],81%
same,inhibition of growth at 50 µM,[42],71%
same,inhibition of growth at 20 µM,[43],44%
same,inhibition of growth at 20 µM,[44],46%
same,inhibition of growth at 30 µM,[45],62%
same,IC50,[46],26 µM
same,inhibition of growth at 20 µM,[47],42%
same,inhibition of growth at 5 µM,[48],15%
